Bioassay records (PubChem BioAssay)
Hits are enriched below; roughly 1% of the tested compounds scored in any of these assays.
CaV13 ICDI inh: Disruptors of the CACNA1D IQ motif to Ca2+-dependent inactivation inhibitor domain association, primary screening, Förster resonance energy transfer in intact living …; HEK cells, CFP/YFP FRET ICDI-IQ, plate reader, 10 min; percent FRET-ratio fall versus neutral wells; inhibition, % at 12.3 µM; 340,000 tested, 0.098% active;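 active = mean replicate inhibition of at least 30% and at least 1% of replicates passing that level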;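 note: 0% = median of the neutral control wells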
INS-1E GSIS act: GLuc luminescence reporter in INS-1E cells, primary screen for activators of glucose-dependent secretion of insulin. INS-1E GLuc reporter insulin secretion, 2-3 h. activation, % at 16.6 µM. 370,000 tested, 0.61% active. AID 743287, 2014;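 active = lowest replicate activation of at least 40%, so every replicate reaches that level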;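 note: 0% = median of neutral control wells and 100% = median of IBMX positive control wells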
Xi reactivation: activators of inactive X chromosome reactivation, primary screen, imaging, XiGFP fibroblasts, GFP high-content imaging, set 2. XiGFP mouse fibroblasts, % GFP-positive cells imaging, 3 d; cells co-treated with 5-aza-dC sensitizer; scaled so ellipticine positive control = 100%. 360,000 tested, 0.055% active. activation, % at 7.58 µM;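 active = mean normalized replicate activation at least 10% and every replicate at or above 10%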;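 note: 0% = median of on-plate neutral control wells and 100% = ellipticine 6 µM median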
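Material: XiGFP fibroblasts, SV40-immortalized; Buffer or medium: DMEM containing 5-aza-dC; Compound dosing: single point; Times: 3 days compound exposure.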
GAA850 FXN act: FXN promoter activators, primary screen, cell-based, luciferase luminescence, HEK293 lucGAA850 | HEK293 lucGAA850 FXN promoter luciferase reporter, 24 h; percent of 10 µM SAHA response | 360,000 tested, 0.56% active | activation, % at 6 µM;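 active = activation above the average of all compounds screened plus 3 SD, cutoff fixed separately per campaign, cut at about 7.5% in these data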;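 note: 0% = DMSO wells and 100% = 10 µM SAHA wells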
GAA30 FXN cntr: GAA30 FXN promoter activators, confirmation, counter-screen for GAA850 frataxin promoter activator project, cell-based, luminescence, HEK293, lucGAA30, triplicate. shares compounds with GAA850 FXN act. HEK293 lucGAA30 FXN promoter luciferase, 24 h; DMSO = 0%, 5 µM ipriflavone = 100%. activation, % at 6 µM. 1,900 tested, 66% active;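 active = mean activation above the mean of solvent-only control wells plus 3 SD, cut at about 22% in these data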;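 note: counterscreen of GAA850 promoter hits where activity marks nonselective or luminescence artifacts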
GAA850 confirm: FXN GAA850 promoter activators in reporter cells, confirmation, cell-based, luminescence, HEK293 lucGAA850, triplicate | shares compounds with GAA850 FXN act | HEK293 lucGAA850 FXN promoter luciferase reporter, 24 h; 100% = activation by SAHA | activation, % at 6 µM | 1,900 tested, 86% active | AID 588351, 2011;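 active = mean activation above a set limit taken from the primary screen, cut at about 8% in these data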;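 note: 0% = DMSO wells and 100% = 10 µM SAHA wells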
An asterisk follows results filed as active; · = no result shown.

SMILES	CaV13 ICDI inh	INS-1E GSIS act	Xi reactivation	GAA850 FXN act	GAA30 FXN cntr	GAA850 confirm
CN(C)C(=S)N=c1ssc(=S)n1Cc1ccccc1	-5	-24	0	21*	4	28*
COc1ccc(S(=O)(=O)N(C)C[C@@H]2Oc3ncc(Br)cc3C(=O)N([C@H](C)CO)C[C@@H]2C)cc1	·	2	0	·	·	·
COc1ccc2c3c(n(C)c2c1)[C@H](CO)N(C(=O)Nc1ccccc1F)CC31CN(C(C)=O)C1	·	·	0	·	·	·
CC1(C)CC(=O)C=C(c2cccc3c2oc2ccccc23)C1	-3	2	0	9.6*	61*	26*
Nc1c(C(=O)O)ccc2c1C(=O)c1ccccc1C2=O	-4	20	0	0	·	·
COC(=O)C[C@H]1CC[C@H]2[C@@H](COc3ccc(NC(=O)c4cncs4)cc3C(=O)N2C)O1	·	8	0	·	·	·
Cc1cnc(NC(=O)Nc2ccc(Cl)cc2)s1	-4	-9	0	8.2*	74*	46*
C[C@@H]1CN([C@@H](C)CO)S(=O)(=O)c2ccc(-c3ccc(F)cc3)cc2O[C@@H]1CN(C)C	·	12	0	·	·	·
CCC(C)(C)n1nnnc1C(c1ccc(C)cc1)N(Cc1ccco1)Cc1cccs1 (configuration not stated)	-5	·	·	8.3*	6	8.8*
COc1ccc(-c2ccc3c(c2)S(=O)(=O)c2cccc(C(=O)NC4CCCC4)c2C3=O)cc1OC	-42	11	0	0	·	·
N#C/C(=C\c1ccc(N2CCOCC2)o1)c1ccccc1	-9	-19	·	12*	139*	45*
C/C(=N\NC(=O)c1cccs1)c1ccc2c(c1)OCO2	-6	-2	0	7.6*	77*	25*
Cc1cnc(C(=O)OC(C)C(=O)Nc2ccc(Oc3ccccc3)cc2)cn1 (configuration not stated)	-7	-50	1	1	·	·
O=C(N[C@@H]1CC[C@H](CCNC(=O)C2CC2)O[C@H]1CO)c1ccncc1	·	15	1	·	·	·
O=C(O)c1ccccc1OCc1ccccc1Br	-18	-2	0	1	·	·
COc1ccc(CNC(=O)c2c(-c3cc(Cl)c(OC)c(Cl)c3)noc2C)cc1	7	0	0	10*	17	11*
CC1CCN(c2nnc(NC(=O)Cn3c(=O)oc4ccccc43)s2)CC1	-5	0	0	15*	8	2
O=C(CN1CCCC1)Nc1cc(C(F)(F)F)ccc1Cl	·	-2	0	2	·	·
C[C@H]1CN([C@@H](C)CO)S(=O)(=O)c2ccc(C3=CCCCC3)cc2O[C@H]1CN(C)Cc1ccccc1F	·	-8	0	·	·	·
COc1ccc(Nc2nc(N)nc(CSC(=S)N3CCCCC3)n2)cc1	-4	3	0	8.2*	69*	23*
COC(=O)c1ccc(CSC(=N)N)o1	-1	7	0	8.5*	31*	13*
O=C(COC(=O)c1cccnc1)c1ccc(Cl)cc1	-7	-1	·	11*	22*	5
Cc1nc(NC(=O)c2ccc(Br)s2)sc1C(=O)N(C)C	-8	·	·	8.4*	115*	33*
CCOC(=O)C(=Cc1ccc(Br)cc1)C(=O)OCC	-19	-33	1	-1	·	·
C[C@@H]1CCCCO[C@H](CN(C)S(C)(=O)=O)[C@@H](C)CN([C@H](C)CO)C(=O)c2cc(NS(C)(=O)=O)ccc2O1	·	8	0	·	·	·
C[C@@H]1C(=O)N[C@@H](c2cccc(Cl)c2)CC=CC[C@H](C)Oc2ccccc2C(=O)N1C (mixture of isomers)	·	4	0	·	·	·
COc1cc(/C=N/NC(=O)c2sc(N)c(C#N)c2C)ccc1O	-6	-12	·	11*	-13	44*
O=C(Nc1ccc2c(c1)OCO2)c1n[nH]c(=O)c2ccccc12	-4	9	0	9.8*	100*	40*
